Source: ChEMBL document CHEMBL4385668, “Synthesis and in vitro anticancer activity of new gemcitabine-nucleoside analogue dimers containing methyltriazole or ester-methyltriazole linker” (Bioorg Med Chem Lett, 2019)

How the values were obtained:
[1] = Selectivity index, ratio of IC50 for cytotoxicity in human NHDF cells to IC50 for cytotoxicity in human HeLa cells
How it was run: (§1)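 Selectivity index is the IC50 in normal HDF fibroblasts divided by the IC50 in the given cancer line.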

[2] = Drug metabolism in human HeLa cells assessed as gemcitabine release incubated for 12 hrs by HPLC/MS method; assay type: ADME, cell-based
How it was run: (§2)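 HeLa cells were incubated with the dimer at 37 °C for 12 h. Cell lysate was analysed by HPLC/MS for released gemcitabine, the deamination product dFdU and the thymidine-triazole fragment. A separately synthesized sample of the thymidine-triazole fragment was used as the reference.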

[3] = Drug metabolism in human HeLa cells assessed as 3'-[4-(hydroxymethyl)-(1,2,3-triazol-1-yl)]-3'-deoxythymidine release incubated for 12 hrs by HPLC/MS method; assay type: ADME, cell-based; how it was run: as §2
[4] = Drug metabolism in human HeLa cells assessed as 2',2'-difluoro-2'-deoxyuridine release incubated for 12 hrs by HPLC/MS method; assay type: ADME, cell-based; how it was run: as §2
[5] = system: KB; experiment: Cytotoxicity in human KB cells assessed as reduction in cell viability incubated for 72 hrs by SRB assay; assay type: functional, cell-based
How it was run: (§3)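 SRB assay of cell viability in human cancer lines (HeLa, KB, A549, U87, HepG2) and normal dermal fibroblasts (HDF). IC50 values are […] of three independent experiments.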

[6] = system: NHDF; experiment: Cytotoxicity in human NHDF cells assessed as reduction in cell viability incubated for 72 hrs by SRB assay; assay type: cell-based; how it was run: as §3
[7] = Selectivity index, ratio of IC50 for cytotoxicity in human NHDF cells to IC50 for cytotoxicity in human HepG2 cells; how it was run: as §1
[8] = system: U-87 MG; experiment: Cytotoxicity in human U87 cells assessed as reduction in cell viability incubated for 72 hrs by SRB assay; assay type: functional, cell-based, U-87MG ATCC; how it was run: as §3
[9] = Selectivity index, ratio of IC50 for cytotoxicity in human NHDF cells to IC50 for cytotoxicity in human A549 cells; how it was run: as §1
[10] = system: A549; experiment: Cytotoxicity in human A549 cells assessed as reduction in cell viability incubated for 72 hrs by SRB assay; assay type: functional, cell-based; settings: A549, 72 h; how it was run: as §3
[11] = Selectivity index, ratio of IC50 for cytotoxicity in human NHDF cells to IC50 for cytotoxicity in human KB cells; how it was run: as §1
[12] = system: HeLa; experiment: Cytotoxicity in human HeLa cells assessed as reduction in cell viability incubated for 72 hrs by SRB assay; assay type: functional, cell-based; how it was run: as §3
[13] = system: HepG2; experiment: Cytotoxicity in human HepG2 cells assessed as reduction in cell viability incubated for 72 hrs by SRB assay; assay type: functional, cell-based; settings: HepG2, 72 h; how it was run: as §3
[14] = Selectivity index, ratio of IC50 for cytotoxicity in human NHDF cells to IC50 for cytotoxicity in human U87 cells; how it was run: as §1

Compound: Cc1cn([C@H]2C[C@H](n3cc(COC(=O)Nc4ccn([C@@H]5O[C@H](CO)[C@@H](O)C5(F)F)c(=O)n4)nn3)[C@@H](CO)O2)c(=O)[nH]c1=O
- Ratio IC50 [1]: 4.41
- Drug metabolism [2]: Metabolite_Detected
- Drug metabolism [3]: Metabolite_Detected
- Drug metabolism [4]: Metabolite_Notdetected
- IC50 [5]: 1.55 µM
- IC50 [6]: 6.7 µM
- Ratio IC50 [7]: 4.38
- IC50 [8]: 1.89 µM
- Ratio IC50 [9]: 4.01
- IC50 [10]: 1.67 µM
- Ratio IC50 [11]: 4.32
- IC50 [12]: 1.52 µM
- IC50 [13]: 1.53 µM
- Ratio IC50 [14]: 3.55
